Assay results collected from several papers.
Each line is one published result; the experiments were not run side by side.
Matrix: Caco-2

SMILES	setting	quantity	value
N#C[C@H](C[C@@H]1CCCNC1=O)NC(=O)[C@H](CC1CC1)NC(=O)c1cc2cccc(Cl)c2[nH]1	–	Papp	0.36 ×10⁻⁶ cm/s
O=c1c(O)c(-c2ccc(O)cc2)oc2cc(O)cc(O)c12	1 mg/mL, pH 7.4	Papp	1.17 ×10⁻⁶ cm/s
Cn1c(=O)c2c(nc(S)n2C)n(C)c1=O	10 µM, 2 h	Papp B→A	3 ×10⁻⁶ cm/s
O=C(c1cc(Cc2n[nH]c(=O)c3ccccc23)ccc1F)N1CCN(C(=O)C2CC2)CC1	–	Papp	7.75 ×10⁻⁶ cm/s
CCCCN1C(=O)[C@@H]([C@@H](O)C2CCCCC2)NC(=O)C12CCN(Cc1ccc(Oc3ccc(C(=O)O)cc3)cc1)CC2.Cl	–	Papp	1.6 ×10⁻⁶ cm/s
COc1cc(Cl)c(C(=O)N[C@@H](CN[C@H]2CC[C@@H](N)CC2)Cc2ccc(C#N)cc2)cc1-c1ccc(CN[C@H](C)c2ccc(C)cc2)o1	2 µM, 2 h, pH 7.2	Papp B→A	1.1 ×10⁻⁶ cm/s
O=c1c(O[C@@H]2O[C@H](CO)[C@@H](O)[C@H](O)[C@H]2O)c(-c2ccc(O)c(O)c2)oc2cc(O)cc(O)c12	1 mg/mL, pH 7.4	Papp	2.05 ×10⁻⁶ cm/s
CC(C)c1cccc2c(-c3ccccc3)cc(-c3ccc(-c4ccc(C(=O)O)cc4)[nH]3)nc12	–	Papp B→A	1.11 ×10⁻⁶ cm/s
CC(C)NCC(O)COc1cccc2ccccc12 (centres unmarked)	–	Papp B→A	59.3 ×10⁻⁶ cm/s
C[C@H]1O[C@@H](O[C@H]2[C@@H](O)C[C@H](O[C@H]3[C@@H](O)C[C@H](O[C@H]4CC[C@@]5(C)[C@H](CC[C@@H]6[C@@H]5C[C@@H](O)[C@]5(C)[C@@H](C7=CC(=O)OC7)CC[C@]65O)C4)O[C@@H]3C)O[C@@H]2C)C[C@H](O)[C@@H]1O	–	Papp B→A	14 ×10⁻⁶ cm/s
Nc1nc2c(ncn2COCCO)c(=O)[nH]1	10 µM, 2 h, pH 7.4	Papp B→A	0.756 ×10⁻⁶ cm/s
CC(C)(/C=C(\C#N)C(=O)N1CCC[C@@H](n2nc(-c3ccc(Oc4ccccc4)cc3F)c3c(N)ncnc32)C1)N1CCN(C2COC2)CC1	1 µM	Papp	1.7 ×10⁻⁶ cm/s
CCOC(=O)[C@@]12C[C@@H]1[C@@H](n1ccc3c(NC)nc(C#Cc4ccc(Cl)s4)nc31)[C@H](O)[C@@H]2O	10 µM, 2 h, pH 7.4	Papp B→A	22.2 ×10⁻⁶ cm/s
CNCc1cc(-c2ccccc2F)n(S(=O)(=O)c2cccnc2)c1	–	Papp	17.8 ×10⁻⁶ cm/s
CCN1C(=O)N(c2c(F)c(OC)cc(OC)c2F)Cc2cnc3[nH]c(CN4CCOCC4)cc3c21	50 µM	Papp	11 ×10⁻⁶ cm/s
CCC(C)n1ncn(-c2ccc(N3CCN(c4ccc(OCC5COC(Cn6cncn6)(c6ccc(Cl)cc6Cl)O5)cc4)CC3)cc2)c1=O (centres unmarked)	1 µM, pH 7.4	Papp	1.5 to 2.5 ×10⁻⁶ cm/s
CN(C)C(=O)c1cc2cnc(Nc3ccc(N4CCNCC4)cn3)nc2n1C1CCCC1	–	Papp	1.83 ×10⁻⁶ cm/s
